# According to ChEMBL document CHEMBL1629555, “Antimalarial activity of phenylthiazolyl-bearing hydroxamate-based histone deacetylase inhibitors” (Antimicrob Agents Chemother, 2008):
# pIC50: −log10 of the molar value. Calls of active or inactive are those of the source. No cut-off for these calls is given here.
# Key:
# [1] = test system: Plasmodium falciparum; assay: Antimalarial activity against drug-resistant Plasmodium falciparum W2; type: functional, organism-based
# [2] = test system: Plasmodium berghei; assay: Antimalarial activity against Plasmodium berghei infected in mouse assessed as effect on cure rate at split dose of 160 mg/kg/day, po for 3 days; type: functional, organism-based
# How it was run: (§1)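 Mice were infected ip with 10^6 P. berghei-parasitized erythrocytes. The compound was given in hydroxyethylcellulose-Tween 20 vehicle, 5 mice per group, starting on day 3 post-infection. Regimens were once-daily or split daily oral doses over 3 days, subcutaneous dosing, or dosing over 7 days. Read-outs were posttreatment parasitemia on day 6 as a fraction of controls and the number of mice cured.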
# [3] = test system: Plasmodium berghei; assay: Antimalarial activity against Plasmodium berghei infected in mouse assessed as effect on cure rate at single dose of 40 mg/kg/day, po for 3 days; type: functional, organism-based; how it was run: as §1
# [4] = test system: Plasmodium berghei; assay: Antimalarial activity against Plasmodium berghei infected in mouse assessed as effect on cure rate at single dose of 80 mg/kg/day, po for 3 days; type: functional, organism-based; how it was run: as §1
# [5] = test system: Plasmodium berghei; assay: Antimalarial activity against Plasmodium berghei infected in mouse assessed as parasitemia level at split dose of 40 mg/kg/day, po for 3 days measured on day 6 relative to control; type: functional
# How it was run: (§2)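 Blood-stage P. berghei model: mice inoculated ip with 10^6 parasitized erythrocytes. Oral treatment for 3 days, with the daily dose split, in hydroxyethylcellulose-Tween 20 vehicle. Day-6 parasitemia expressed as a fraction of control parasitemia.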
# [6] = test system: Plasmodium berghei; assay: Antimalarial activity against Plasmodium berghei infected in mouse assessed as parasitemia level at split dose of 160 mg/kg/day, po for 3 days measured on day 6 relative to control; type: functional; how it was run: as §2
# [7] = test system: Plasmodium berghei; assay: Antimalarial activity against Plasmodium berghei infected in mouse assessed as parasitemia level at split dose of 320 mg/kg/day, po for 3 days measured on day 6 relative to control; type: functional; how it was run: as §2
# [8] = test system: Plasmodium berghei; assay: Antimalarial activity against Plasmodium berghei infected in mouse assessed as parasitemia level at split dose of 640 mg/kg/day, po for 3 days measured on day 6 relative to control; type: functional; how it was run: as §2
# [9] = test system: Plasmodium berghei; assay: Antimalarial activity against Plasmodium berghei infected in mouse assessed as parasitemia level at single dose of 20 mg/kg/day, po for 3 days measured on day 6 relative to control; type: functional
# How it was run: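 Mice infected intraperitoneally with 10^6 P. berghei-parasitized erythrocytes. Drug given orally once daily on days 3, 4 and 5 post-infection in hydroxyethylcellulose-Tween 20 vehicle, 5 mice per dose group. Parasitemia measured on day 6 and expressed as a fraction of untreated control parasitemia.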
# [10] = test system: Mus musculus; assay: Toxicity in Plasmodium berghei-infected mouse assessed as mortality at split dose of 160 mg/kg/day, po for 3 days; type: organism-based; design: route oral; details: in vivo, 72 h
# [11] = test system: Mus musculus; assay: Toxicity in Plasmodium berghei-infected mouse assessed as mortality at split dose of 320 mg/kg/day, po for 3 days; type: organism-based; design: route oral; details: in vivo, 72 h
# [12] = test system: Plasmodium berghei; assay: Antimalarial activity against Plasmodium berghei infected in mouse assessed as parasitemia level at 32 mg/kg/day for 3 days measured on day 6 in presence of 3.6 mg/kg/day chloroquine (reference value: 37%); type: functional
# How it was run: (§3)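 Mice were infected ip with 10^6 P. berghei-parasitized erythrocytes. The compound was given orally once daily on days 3, 4 and 5 post-infection in hydroxyethylcellulose-Tween 20 vehicle, alone or together with chloroquine, with 5 mice per dose group. Parasitemia (%) was read on days 3 and 6, and cures were counted as animals cured out of 5.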
# [13] = test system: Plasmodium berghei; assay: Antimalarial activity against Plasmodium berghei infected in mouse assessed as parasitemia level at 3.2 mg/kg/day for 3 days measured on day 6 in presence of 4 mg/kg/day chloroquine (reference value: 37%); type: functional
# [14] = test system: Plasmodium berghei; assay: Antimalarial activity against Plasmodium berghei infected in mouse assessed as parasitemia level at 0.32 mg/kg/day for 3 days measured on day 6 in presence of 4 mg/kg/day chloroquine (reference value: 37%); type: functional
# [15] = test system: Plasmodium berghei; assay: Antimalarial activity against Plasmodium berghei infected in mouse assessed as parasitemia level at 12.8 mg/kg/day for 3 days measured on day 6 in presence of 16 mg/kg/day chloroquine (reference value: 37%); type: functional; how it was run: as §3
# [16] = test system: Plasmodium berghei; assay: Antimalarial activity against Plasmodium berghei infected in mouse assessed as effect on cure rate at 160 mg/kg/day for 3 days measured on day 6 in presence of 2 mg/kg/day chloroquine; type: functional, organism-based; how it was run: as §3
# [17] = test system: Mus musculus; assay: Toxicity in Plasmodium berghei-infected mouse assessed as mortality at single dose of 80 mg/kg/day, po for 3 days; type: organism-based; design: route oral; details: in vivo, 72 h
# [18] = test system: Plasmodium falciparum; assay: Antimalarial activity against chloroquine-resistant Plasmodium falciparum FVO infected in Aotus lemurinus […] monkey assessed as reduction in parasitemia at 16 mg/kg/day, po for 3 days; type: functional, organism-based
# [19] = test system: Plasmodium falciparum; assay: Antimalarial activity against chloroquine-resistant Plasmodium falciparum FVO infected in Aotus lemurinus leminurus monkey assessed as reduction in parasitemia at 32 mg/kg/day, po for 3 days; type: functional, organism-based
# [20] = Cmax in ICR mouse at 50 mg/kg/day, po by LC/MS analysis; type: ADME, organism-based; design: dose 50 mg/kg/day, route oral; details: in vivo
# How it was run: (§4)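 Male ICR mice, 8 weeks old, got one 50 mg/kg dose either orally or subcutaneously, with three groups of six mice per route. One mouse per group was killed at 15, 30 and 60 min and at 3, 6 and 24 h. Plasma was deproteinized with 2 volumes of acetonitrile and analysed by LC-MS/MS on a C18 column against 0–500 ng/ml standards, with parent and acid metabolite measured in the same sample. Each six-mouse group was treated as one "animal" and fitted to a two-compartment model. AUC was taken by the linear trapezoidal rule extrapolated to infinity, and Cmax and Tmax were read per "animal".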
# [21] = Cmax in ICR mouse at 50 mg/kg/day, sc by LC/MS analysis; type: ADME, organism-based; design: dose 50 mg/kg/day, route subcutaneous; details: in vivo; how it was run: as §4
# [22] = Tmax in ICR mouse at 50 mg/kg/day, po by LC/MS analysis; type: ADME, organism-based; design: route oral; details: in vivo; how it was run: as §4
# [23] = AUC in ICR mouse at 50 mg/kg/day, po by LC/MS analysis; type: ADME, organism-based; design: route oral; details: plasma; how it was run: as §4
# [24] = AUC in ICR mouse at 50 mg/kg/day, sc by LC/MS analysis; type: ADME, organism-based; design: route subcutaneous; details: plasma; how it was run: as §4
# [25] = test system: Plasmodium berghei; assay: Antimalarial activity against Plasmodium berghei infected in mouse assessed as parasitemia level at 160 mg/kg/day for 3 days measured on day 3 (reference value: 0.46%); type: functional; how it was run: as §3
# [26] = test system: Plasmodium berghei; assay: Antimalarial activity against Plasmodium berghei infected in mouse assessed as parasitemia level at 0.32 mg/kg/day for 3 days measured on day 6 (reference value: 37%); type: functional
# [27] = test system: Plasmodium berghei; assay: Antimalarial activity against Plasmodium berghei infected in mouse assessed as effect on cure rate at 160 mg/kg/day for 3 days; type: functional, organism-based; how it was run: as §3
# [28] = test system: Plasmodium falciparum; assay: Antimicrobial activity against Plasmodium falciparum W2 at […] in presence of artemisinin; type: functional
# How it was run: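 In vitro fixed-ratio isobologram using a SYBR green I fluorescence assay. […] IC50s were standardized and FIC50 and ΣFIC50 calculated by the Berenbaum method. Reported as the average ΣFIC across dilutions or the average maximum ΣFIC, from at least 2 experiments.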
# [29] = test system: Plasmodium falciparum; assay: Antimicrobial activity against Plasmodium falciparum D6 infected in Aotus lemurinus lemurinus monkey at […] in presence of mefloquine; type: functional
# [30] = test system: Plasmodium berghei; assay: Antimalarial activity against Plasmodium berghei infected in mouse assessed as parasitemia level at 160 mg/kg/day for 3 days measured on day 3 in presence of 2 […] chloroquine (reference value: 0.46%); type: functional; how it was run: as §3
# [31] = test system: Plasmodium berghei; assay: Antimalarial activity against Plasmodium berghei infected in mouse assessed as effect on cure rate at 12.8 mg/kg/day for 3 days measured on day 6 in presence of 16 mg/kg/day chloroquine; type: functional, organism-based; how it was run: as §3
compound,measurement,setting,value
Nc1cccc(-c2csc(NC(=O)CCCCCCC(=O)NO)n2)c1,pIC50,[1],8.80
same,Activity,[2],inactive
same,Activity,[3],inactive
same,Activity,[4],inactive
same,fold change (FC),[5],0.32
same,fold change (FC),[6],0.03
same,fold change (FC),[7],0.004
same,fold change (FC),[8],0.001
same,fold change (FC),[9],0.57
same,Activity,[10],Non-toxic
same,Activity,[11],Non-toxic
same,Activity,[12],0.08%
same,Activity,[13],0.029%
same,Activity,[14],0.024%
same,Activity,[15],0%
same,Activity,[16],inactive
same,Activity,[17],Non-toxic
same,inhibition,[18],inactive
same,inhibition,[19],Active
same,Cmax,[20],2500 ng/mL
same,Cmax,[21],403 ng/mL
same,Tmax,[22],49.8 min
same,AUC,[23],3690 ng·h/mL
same,AUC,[24],3600 ng·h/mL
same,Activity,[25],0.64%
same,Activity,[26],45%
same,Activity,[27],inactive
same,fractional inhibitory concentration index (FICI),[28],2.1
same,fractional inhibitory concentration index (FICI),[29],2.2
same,Activity,[30],0.5%
same,Activity,[31],inactive
